This note sets out measurements from ChEMBL document CHEMBL1122414, “Anilides related to substituted benzamides. Potential antipsychotic activity of N-(4-amino-5-chloro-2-methoxyphenyl)-1-(phenylmethyl)-4-piperidinecarboxamide” (1983).

Structures are written as SMILES. Bounds are passed on as bounds.

Assay [1] has as its system Mus musculus. Description: Antagonistic activity against apomorphine induced climbing in CD-1 mice, after oral administration. The format is functional. The gist of the method:
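Male CD-1 mice (20–25 g), usually four groups of five, dosed orally with graded doses or vehicle 30 min before submaximal apomorphine (1 mg/kg sc). Climbing scored 10, 20 and 30 min later (modified Protais method). ED50 with 95% confidence limits by Litchfield–Wilcoxon.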

Assay [2] relates to Rattus norvegicus. Description: Evaluation of prolactin levels in Hooded Lister rats after subcutaneous administration. The settings on record: sc.
The test system of assay [3] is Rattus norvegicus. In words: Increase in intragastric pressure after subcutaneous administration to Wistar rats; 5-50.
Assay [4] concerns Rattus norvegicus. In words: Evaluation of HVA levels in striatum after subcutaneous administration to Hooded Lister rats. The settings on record: sc.
The subject of assay [5] is Rattus norvegicus. In words: Evaluation of HVA levels in limbic system in Hooded Lister rats after subcutaneous administration. The settings on record: sc.
In assay [6] the test system is Rattus norvegicus. In words: Antagonism of amphetamine induced syereotyped behavior after intraperitoneal administration to CD rats. The settings on record: ip.
Assay [7] has as its system Rattus norvegicus. In words: Antagonistic activity against apomorphine induced delay in gastric emptying in Wistar rats, after subcutaneous administration. The settings on record: Stomach, sc.
Assay [8] deals with Mus musculus. Description: Antagonistic activity against apomorphine induced climbing in CD-1 mice at 2 mg/kg after oral administration. It is filed as functional. The gist of the method: (§1)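 Male CD-1 mice (20–25 g), usually groups of five, given oral compound or vehicle 30 min before apomorphine 1 mg/kg sc. Climbing scored at 10, 20 and 30 min. Percent antagonism at the quoted dose.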

Assay [9] has as its system Mus musculus. Description: Percent antagonistic activity against apomorphine induced climbing in CD-1 mice at 0.5 mg/kg after oral administration. The format is functional. The gist of the method:
as §1

Assay [10] concerns Rattus norvegicus. Description: Increase in intragastric pressure after subcutaneous administration to Wistar rats.

With `COc1cc(N)c(Cl)cc1NC(=O)C1CCN(Cc2ccc(OCc3ccccc3)cc2)CC1`, the ED50 in the assay with Mus musculus [1] was > 4 mg/kg.

In the case of `COc1cc(N)c(Cl)cc1NC(=O)C1CCN(CC2CCCC2)CC1`, the ED50 with Mus musculus [1] is > 10 mg/kg.

In the case of `COc1cc(N)c(Cl)cc1NC(=O)C1CCN(Cc2cccs2)CC1`, the Inhibition in the assay on Mus musculus [1] worked out at 77%.

Turning to `CCC(CC)CN1CCC(C(=O)Nc2cc(Cl)c(N)cc2OC)CC1`, in the assay on Mus musculus [1], the ED50 is > 10 mg/kg.

For the compound `CCN1CCC(C(=O)Nc2cc(Cl)c(N)cc2OC)CC1`, the ED50 in the assay with Mus musculus [1] is > 10 mg/kg.

As for `COc1cc(N)c(Cl)cc1NC(=O)C1CCN(Cc2ccc(C)c(C)c2)CC1`, the ED50 in the assay with Mus musculus [1] was > 8 mg/kg.

For `COc1cc(N)c(Cl)cc1NC(=O)C1CCN(Cc2cccc(C)c2)CC1`, the ED50 in the assay with Mus musculus [1] stood at 2.4 mg/kg.

`COc1cc(N)c(Cl)cc1NC(=O)C1CCN(Cc2ccc(F)cc2)CC1` registered an ED50 with Mus musculus [1] of 0.6 mg/kg.

`COc1cc(N)c(Cl)cc1NC(=O)C1CCN(CC2CCCCC2)CC1`: the ED50 in the assay on Mus musculus [1] was 2.9 mg/kg.

Take `COc1cc(N)c(Cl)cc1NC(=O)C1CCN(Cc2ccccc2F)CC1`: the ED50 in the assay on Mus musculus [1] was > 4 mg/kg.

`COc1cc(N)c(Cl)cc1NC(=O)C1CCN(Cc2ccccc2)CC1`: the ED50 with Mus musculus [1] is 0.5 mg/kg; in the assay on Rattus norvegicus [2] it was 0.5 mg/kg; with Rattus norvegicus [3], > 50 mg/kg; in the assay on Rattus norvegicus [4], 0.4 mg/kg; with Rattus norvegicus [5], 0.5 mg/kg; in the assay with Rattus norvegicus [6], 0.25 mg/kg. In addition, the ED50 in the assay with Rattus norvegicus [7] is > 50 mg/kg.

In the case of `COc1cc(N)c(Cl)cc1NC(=O)C1CCN(CC2CCC2)CC1`, in the assay on Mus musculus [1], the ED50 was > 10 mg/kg.

As for `COc1cc(N)c(Cl)cc1NC(=O)C1CCN(Cc2ccc(Cl)cc2)CC1`, the ED50 in the assay on Mus musculus [1] is 1.2 mg/kg.

Regarding `COc1cc(N)c(Cl)cc1NC(=O)C1CCN(C/C=C/c2ccccc2)CC1`, the median effective dose (ED50) in the assay with Mus musculus [1] was > 10 mg/kg.

For `CCCCN1CCC(C(=O)Nc2cc(Cl)c(N)cc2OC)CC1`, the ED50 in the assay on Mus musculus [1] is > 10 mg/kg.

For `CCCCCCCN1CCC(C(=O)Nc2cc(Cl)c(N)cc2OC)CC1`, the ED50 in the assay with Mus musculus [1] is > 10 mg/kg.

Take `COc1cc(N)c(Cl)cc1NC(=O)C1CCN(CC2CC2)CC1`: in the assay on Mus musculus [1], the ED50 was > 10 mg/kg.

`CCOc1ccc(CN2CCC(C(=O)Nc3cc(Cl)c(N)cc3OC)CC2)cc1`: in the assay with Mus musculus [1], it took a dose of 6.3 mg/kg to reach the 50% effect level (ED50).

With `COc1cc(N)c(Cl)cc1NC(=O)C1CCN(Cc2ccc([N+](=O)[O-])cc2)CC1`, the ED50 in the assay with Mus musculus [1] is > 4 mg/kg.

Turning to `CCCN1CCC(C(=O)Nc2cc(Cl)c(N)cc2OC)CC1`, the ED50 in the assay on Mus musculus [1] was > 10 mg/kg.

Take `COc1cc(N)c(Cl)cc1NC(=O)C1CCN(Cc2cccc(F)c2)CC1`: in the assay on Mus musculus [8], the inhibition in vivo at 2 mg/kg turned out to be 58%.

For `COc1cc(N)c(Cl)cc1NC(=O)C1CCN(Cc2ccccc2C)CC1`, the inhibition in vivo at 2 mg/kg with Mus musculus [8] was 77%.

In the case of `COc1cc(N)c(Cl)cc1NC(=O)C1CCN(Cc2ccsc2)CC1`, it took a dose of 3.4 mg/kg to reach the 50% effect level in the assay with Mus musculus [1] (ED50).

Turning to `COc1cc(N)c(Cl)cc1NC(=O)C1CCN(CCc2ccccc2)CC1`, in the assay on Mus musculus [1], the ED50 was > 10 mg/kg.

Regarding `COc1cc(N)c(Cl)cc1NC(=O)C1CCN(C2CCCC2)CC1`, the ED50 with Mus musculus [1] was > 10 mg/kg.

In the assay on Mus musculus [1], `COc1ccc(CN2CCC(C(=O)Nc3cc(Cl)c(N)cc3OC)CC2)cc1` registered an ED50 of 0.9 mg/kg.

As to `COc1cc(N)c(Cl)cc1NC(=O)C1CCN(Cc2cccc(Cl)c2)CC1`, the ED50 in the assay on Mus musculus [1] was > 4 mg/kg.

In the assay on Mus musculus [1], `COc1cc(N)c(Cl)cc1NC(=O)C1CCN(Cc2ccc3c(c2)OCO3)CC1` had an ED50 of 4.3 mg/kg.

Take `CCCCCCN1CCC(C(=O)Nc2cc(Cl)c(N)cc2OC)CC1`: the ED50 with Mus musculus [1] was > 10 mg/kg.

For `COc1cc(N)c(Cl)cc1NC(=O)C1CCN(CC2CCCCCC2)CC1`, the ED50 in the assay on Mus musculus [1] was > 10 mg/kg.

As for `COc1cc(N)c(Cl)cc1NC(=O)C1CCN(Cc2ccc(C)cc2)CC1`, the inhibition in vivo at 0.5 mg/kg in the assay on Mus musculus [9] stood at 50%.

Regarding `COc1cccc(CN2CCC(C(=O)Nc3cc(Cl)c(N)cc3OC)CC2)c1`, in the assay on Mus musculus [1], the ED50 was > 4 mg/kg.

As to `COc1cc(N)c(Cl)cc1NC(=O)C1CCN(Cc2cccc(C#N)c2)CC1`, the ED50 with Mus musculus [1] was > 4 mg/kg.

`COc1cc(N)c(Cl)cc1NC(=O)C1CCN(Cc2ccccc2Cl)CC1`: the ED50 with Mus musculus [1] is > 4 mg/kg.

For `CCCCCN1CCC(C(=O)Nc2cc(Cl)c(N)cc2OC)CC1`, the ED50 in the assay on Mus musculus [1] is > 10 mg/kg.

Take `COc1cc(N)c(Cl)cc1NC(=O)C1CCN(Cc2ccc(O)cc2)CC1`: the ED50 with Mus musculus [1] is > 8 mg/kg.

Turning to `COc1cc(N)c(Cl)cc1C(=O)NC1CCN(Cc2ccccc2)CC1` [CLEBOPRIDE], the ED50 turned out to be 0.7 mg/kg in the assay on Mus musculus [1]; 0.14 mg/kg with Rattus norvegicus [2]; 0.1 mg/kg in the assay on Rattus norvegicus [4]; 0.2 mg/kg with Rattus norvegicus [5]; 0.11 mg/kg in the assay on Rattus norvegicus [7]. The same compound had a lowest active dose in the assay on Rattus norvegicus [10] of 1 mg/kg.
